# High-throughput results (PubChem)
# NS3 helicase inh = blocks Hepatitis C virus NS3 helicase unwinding | NS3 helicase DNA unwinding, Cy5 molecular beacon fluorescence | inhibition, % at 10.9 µM | actives 0.56% (n = 290,000) | AID 1800;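 active = inhibition above the mean of all tested compounds plus 3 SD, set per campaign, cut at about 35% in these data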;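 note: 0% = DMSO wells and 100% = thioflavine S control wells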
#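 Test system: hepatitis C virus NS3 helicase domain fragment enzyme. Also added: annealed dual-labelled DNA beacon duplex, ATP-started. Timing: 60 min unwinding reaction at 25 °C after ATP addition. Technique: Cy5 fluorescence. Measure: % inhibition of unwinding.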
# IMP-1 inhibitor = blocks Pseudomonas aeruginosa IMP-1 metallo-beta-lactamase | purified IMP-1, nitrocefin hydrolysis, epi-absorbance fluorescence | inhibition, % at 5.6 µM | actives 0.45% (n = 290,000) | AID 1556;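 active = inhibition above the mean plus 3 SD of all compounds in the same screening run, cut at about 4.5% in these data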;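 note: 0% = IMP-1 with DMSO and 100% = DMSO wells lacking enzyme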
#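 System: Purified IMP-1 | Read-out basis: Percent enzyme inhibition | Controls: IMP-1 with DMSO as 0%, enzyme-free DMSO as 100% | Replicates: One well per compound | Doses: 5.6 µM nominal single concentration | Detection: Epi-absorbance fluorescence, 480 nm excitation, 530 nm emission | Incubation: 25 °C, 15 min preincubation, 25 min reaction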
# core dimer inh = blocks dimerization of HCV core protein. TR-FRET GST/Flag-core106 dimerization, 1536-well. inhibition, % at 5 µM. actives 0.33% (n = 300,000). AID 1899;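 active = inhibition above the mean of all tested compounds plus 3 SD, set per screening campaign, cut at about 45% in these data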
#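 test system = GST/Flag-tagged HCV core106 proteins | probe or stimulus = Eu donor and XL665 acceptor anti-tag antibodies | times = compound-protein-antibody incubation 4 h at 22.5 °C | signal = TR-FRET, excitation 340 nm, emission 617 and 671 nm | measure = percent inhibition of core106 dimerization signal | controls = wells lacking GST-core106 and wells with excess unlabelled core106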
# PHOSPHO1 block = inhibitors of human PHOSPHO1 phosphatase | actives 1.1% (n = 290,000) | inhibition, % at 13.3 µM | Q8TCT1 | AID 1565 | recombinant PHOSPHO1, absorbance phosphatase assay; in the data active = inhibition above about 60%
# Target sequence (Q8TCT1 whole entry, looked up): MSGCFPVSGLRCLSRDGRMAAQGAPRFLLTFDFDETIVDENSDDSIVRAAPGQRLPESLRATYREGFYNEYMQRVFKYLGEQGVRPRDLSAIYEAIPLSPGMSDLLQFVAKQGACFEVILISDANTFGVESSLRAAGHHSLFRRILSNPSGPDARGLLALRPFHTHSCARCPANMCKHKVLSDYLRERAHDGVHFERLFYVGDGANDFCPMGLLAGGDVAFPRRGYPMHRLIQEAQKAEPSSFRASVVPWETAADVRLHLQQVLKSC
# VIM-2 inhibitor = inhibitors of Pseudomonas aeruginosa VIM-2 metallo-beta-lactamase | purified VIM-2, nitrocefin hydrolysis, epi-absorbance fluorescence | inhibition, % at 5.6 µM | actives 0.89% (n = 290,000);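 active = inhibition above the mean of all tested compounds plus 3 SD, cutoff set per screening run, cut at about 7.5% in these data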;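 note: red hydrolysis product quenches plate fluorescence so inhibitors raise well fluorescence; 0% = enzyme with DMSO and 100% = DMSO without enzyme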
# UBC9 SUMO inh = blocks human SUMOylation mediated by UBC9; P63279; HTRF SUMOylation assay, SAE1/SAE2 + UBC9, in vitro; inhibition, % at 35 µM; actives 0.36% (n = 290,000); in the data active = inhibition above about 50%, passing the limit was not always enough
# Target sequence (P63279 whole entry, looked up): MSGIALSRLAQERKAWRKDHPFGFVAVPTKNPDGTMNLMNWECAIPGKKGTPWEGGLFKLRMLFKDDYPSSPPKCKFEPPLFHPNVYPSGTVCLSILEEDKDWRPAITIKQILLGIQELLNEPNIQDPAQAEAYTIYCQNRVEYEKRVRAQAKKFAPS
# * marks the source's active call; other numbers are inactive results; nt = no result given. Shown are actives, neighbours in structure and some others; about 3.1% of the full set was active somewhere.
SMILES,NS3 helicase inh,IMP-1 inhibitor,core dimer inh,PHOSPHO1 block,VIM-2 inhibitor,UBC9 SUMO inh
O=[N+]([O-])c1cccc(C=Nc2cccc3ccccc23)c1O,27.7,1.9,-4.9,29.1,-1.0,51.1*
Cc1cc(C(=O)CSc2nnc(-c3ccccc3F)o2)c(C)n1Cc1cccs1,19.5,-1.9,-1.4,89.7*,-1.8,13.9
Cc1ccc(Cn2cccc(NC(=O)NC3CCCCC3)c2=O)cc1,-5.3,-0.7,12.4,66.4*,-2.4,18.8
CCOc1ccc(N2C(=O)c3cccnc3C2Nc2ccc(Cl)cc2)cc1 (stereo unspecified),-5.6,-2.9,8.3,56.5,-3.1,24.1
CCc1cc(=O)oc2c3c(cc(OCC(=O)NCCCC(=O)O)c12)OC(C)(C)CC3,-6.5,-4.3,-11.3,42.6,-1.3,45.1
C/C(=N\NC(=O)Cc1c(Cl)cccc1Cl)c1cccnc1,2.4,-5.1,nt,47.7,-1.6,0.0
O=[N+]([O-])c1cc2c(cc1/C=N/n1c(-c3ccccc3)n[nH]c1=S)OCO2,29.7,-3.1,6.3,106.0*,-5.9,0.2
CCOc1ccc(C(=O)C(C)OC(=O)c2nc(Cl)ccc2Cl)cc1 (stereo unspecified),nt,nt,-0.6,nt,nt,nt
CC(C)CCNC(=O)C(c1ccc(O)cc1)N(C(=O)C1COc2ccccc2O1)c1cccc(O)c1 (stereo unspecified),-5.0,-2.7,7.6,64.2*,-5.5,-9.3
CC(/C=N/n1c(-c2cccnc2)n[nH]c1=S)=C\c1ccccc1,-1.0,-2.5,-5.3,40.7,5.7,-8.3
CCNC(=S)N1CCN(Cc2ccc3c(c2)OCO3)CC1,-13.9,-1.2,-5.7,0.9,-2.2,-14.5
Fc1cccc(F)c1/C=C/c1ccc2ccccc2n1,8.8,-2.6,-1.4,-23.9,-2.7,7.9
COC(=O)c1ccccc1NC(=O)c1sc(N)nc1C,-0.4,-4.8,8.5,-8.1,10.3*,22.2
CC(C)CNC(=S)NNC(=O)c1csc2ccccc12,2.7,-3.1,-5.4,88.1*,-2.0,5.0
Cc1ccc[n+](/C(C(=S)NCc2ccco2)=C(/[O-])c2ccccc2Cl)c1,3.8,5.6*,-10.0,96.6*,-3.3,15.9
COc1ccc(N=C2NN=C(c3ccc4c(c3)OCCO4)CS2)cc1,5.4,2.8,7.5,97.5*,-0.8,13.7
COc1ccc(C(=O)CSc2nnc3ccc(-c4ccccn4)nn23)cc1,-9.2,-0.7,-0.8,2.0,1.9,23.5
COc1ccc2nc(NC(=O)CSc3nccc(C)n3)sc2c1,-6.8,0.1,-1.1,1.6,-1.2,-14.9
O=C(O)c1ccc(/C=N/n2cc(-c3ccccc3)[nH]c2=S)cc1,8.7,-3.0,-6.9,97.3*,-1.5,9.4
CCn1c(SCC(=O)Nc2cc(C(C)(C)C)nn2-c2ccccc2)nnc1-c1cccs1,7.5,0.3,-5.0,-4.6,-2.5,7.3
Cc1cc(C(=O)CSc2nnnn2-c2ccccc2)c(C)n1CCc1ccccc1,-5.6,-3.3,12.9,83.7*,0.0,10.4
CCCSCCCNC(=O)c1ccc(NC(=O)C2=CSCCO2)cc1,0.4,-1.3,-6.5,31.5,-3.9,16.5
CC(=O)c1c(C)[nH]c(C(=O)CSc2nnc(CN3CCCCCC3=O)n2-c2ccccn2)c1C,-10.2,-1.6,4.2,67.4*,-1.2,31.8
O=C(O)Cn1nnc(-c2ccc(OCc3ccccc3)cc2)n1,-4.1,-2.4,19.2,nt,-2.4,nt
CC(=O)OCCn1c(C)[n+](CCOC(C)=O)c2cc(Cl)c(Cl)cc21,11.9,-1.5,-2.5,6.4,1.2,4.1
S=C(Nc1ccc2nc(-c3ccccn3)c(-c3ccccn3)nc2c1)N1CCCCC1,-6.1,-1.7,nt,87.4*,-2.0,69.2*
CCn1c(C)nc2cc(C(=O)N/N=C(\C)c3ccccc3O)ccc21,-4.4,-3.7,-17.7,2.0,-6.4,-1.9
Cn1cnc(S(=O)(=O)NC2CCN(Cc3c(F)cccc3Cl)CC2)c1,-5.4,-2.5,-9.2,19.2,-2.3,4.8
COC(=O)N/N=C/c1ccc(Oc2ccccc2)cc1,18.2,-4.6,-2.4,23.3,-2.1,26.9
